# Measured values from ChEMBL document CHEMBL2029270, “Irreversible inhibition of epidermal growth factor receptor activity by 3-aminopropanamides” (J Med Chem, 2012).
# The source made the active and inactive calls. The rule behind the calls is not given here.
# Columns and labels:
# NCI-H1975 [1] = experiment: Antiproliferative activity against gefitinib-resistant human NCI-H1975 cells expressing EGFR T790M mutant after 3 days by MTT assay; assay type: functional, cell-based; details: NCI-H1975, 72 h
# [2] = molecular target: T1, Epidermal growth factor receptor (Homo sapiens, UniProt P00533); experiment: Inhibition of human recombinant EGFR using Ulight-CAGAGAIETDKEYYTVKD as substrate after 15 mins by time-resolved fluorimetric analysis
# NCI-H1975 [3] = experiment: Ratio of gefitinib IC50 to compound IC50 for human NCI-H1975 cells; assay type: functional
# [4] = molecular target: T1, Epidermal growth factor receptor; details: A549, at 1 µM
# [5] = molecular target: T1, Epidermal growth factor receptor; details: A549, at 1 µM; remark: listed apart in the source
# A549 [6] = experiment: Drug uptake in human A549 cells at 1 uM after 1 hr by LC-MS analysis; assay type: ADME, cell-based; details: a549, 1 h
# Procedure, shortened: (§1)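 A549 cells plated 24 h, then exposed 1 h at 37 °C to 1 μM compound (0.1% DMSO final), assayed immediately or 8 h after three washes with fresh medium. Ethanol extraction at 4 °C, extract dried, redissolved, quantified by LC−MS against 50 nM–5 μM calibration (LOQ 50 nM, LOD 20 nM).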
# A549 [7] = experiment: Drug uptake in human A549 cells at 1 uM incubated for 1 hr measured 8 hrs post-wash out by LC-MS analysis; assay type: ADME, cell-based; details: a549, 1 h; procedure, shortened: as §1
# [8] = molecular target: T2, Receptor tyrosine-protein kinase erbB-2 (Homo sapiens, UniProt P04626); experiment: Inhibition of ErbB2 by time-resolved fluorometry
# [9] = tested on: Epidermal growth factor receptor (Homo sapiens), P00533 [T790M]; experiment: (§2) Inhibition of EGFR T790M mutant autophosphorylation in human NCI-H1975 cells after 1 hr by Western blot analysis; assay type: cell-based
# [10] = molecular target: Epidermal growth factor receptor (Homo sapiens, UniProt P00533, T790M); experiment: as §2; assay type: cell-based
# [11] = Chemical stability of the compound in 0.01 M PBS buffer assessed as compound remaining at 1 uM after 24 hrs at pH 7.4; assay type: physicochemical; details: read-out: Stability
# Procedure, shortened: (§3)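 Buffer stability at pH 7.4 or pH 9.0, compound at 1 μM, 37 °C for 24 h; percentage of parent left measured by LC−UV and LC−ESI-MS, mean ± SD, n = 3.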
# [12] = Chemical stability of the compound in 0.01 M borate buffer assessed as compound remaining at 1 uM after 24 hrs at pH 9; assay type: physicochemical; details: read-out: Stability; procedure, shortened: as §3
# [13] = Metabolic stability in rat plasma assessed as compound remaining at 1 uM after 24 hrs; assay type: ADME, cell-free; details: read-out: Stability
# Procedure, shortened: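 Incubation of compound (1 μM) in 80% (v/v) rat plasma at 37 °C for 24 h; parent remaining determined by LC−UV and LC−ESI-MS, mean ± SD, n = 3.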
# [14] = Chemical stability of the compound assessed as compound remaining at 1 uM after 1 hr at pH 7.4 in the presence of DTT; assay type: physicochemical; details: buffer, read-out: Stability
# Procedure, shortened: (§4)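 Test compound (1 μM) in PBS pH 7.4 with freshly prepared thiol (DTT, GSH, NAC or cysteamine, 2 mM), incubated 1 h at 37 °C; parent remaining quantified by LC−UV and LC−ESI-MS, mean ± SD, n = 3.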
# [15] = Chemical stability of the compound assessed as compound remaining at 1 uM after 1 hr at pH 7.4 in the presence of GSH; assay type: physicochemical; details: buffer, read-out: Stability; procedure, shortened: as §4
# [16] = Chemical stability of the compound assessed as compound remaining at 1 uM after 1 hr at pH 7.4 in the presence of NAC; assay type: physicochemical; details: buffer, read-out: Stability; procedure, shortened: as §4
# [17] = Chemical stability of the compound assessed as compound remaining at 1 uM after 1 hr at pH 7.4 in the presence of cysteamine; assay type: physicochemical; details: buffer, read-out: Stability; procedure, shortened: as §4
# [18] = molecular target: T2, Receptor tyrosine-protein kinase erbB-2; experiment: Inhibition of ErbB2 up to 10 uM by time-resolved fluorometry
# [19] = Drug degradation of the compound assessed as thiol-conjugate formation at 1 uM up to 24 hrs at pH 7.4 in the presence of DTT; assay type: physicochemical; details: buffer, pH 7.4, 24 h
# Procedure, shortened: (§5)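 Conjugate formation checked by HPLC−UV and HPLC−ESI-MS after adding freshly prepared thiol (2 mM; cysteamine, NAC, DTT or reduced GSH) to PBS pH 7.4 holding compound at 1 μM, 37 °C; sampled up to 24 h.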
# [20] = Drug degradation of the compound assessed as thiol-conjugate formation at 1 uM up to 24 hrs at pH 7.4 in the presence of GSH; assay type: physicochemical; details: buffer, pH 7.4, 24 h; procedure, shortened: as §5
# [21] = Drug degradation of the compound assessed as thiol-conjugate formation at 1 uM up to 24 hrs at pH 7.4 in the presence of NAC; assay type: physicochemical; details: buffer, pH 7.4, 24 h; procedure, shortened: as §5
# [22] = Drug degradation of the compound assessed as thiol-conjugate formation at 1 uM up to 24 hrs at pH 7.4 in the presence of cysteamine; assay type: physicochemical; details: buffer, pH 7.4, 24 h; procedure, shortened: as §5
# A549 [23] = experiment: Prodrug conversion in human A549 cell lysate assessed as N-(4-(3-bromophenylamino)quinazolin-6-yl)acrylamide level at 10 uM after 1 hr by HPLC-HRMS analysis; assay type: ADME, cell-based; details: a549, 1 h
# Procedure, shortened: (§6)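 A549 cells grown 2 days, lysed by freeze/thaw; lysate pre-spiked with 2 mM cysteine, compound added from fresh DMSO stock to 10 μM final, 37 °C. Aliquots at 0, 1 and 4 h quenched with double volume acetonitrile, centrifuged, analysed by LC−HRMS in positive ion mode.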
# A549 [24] = experiment: Drug metabolism in human A549 cell lysate assessed as N-(4-(3-bromophenylamino)quinazolin-6-yl)acrylamide-cysteine adduct level at 10 uM after 1 hr by HPLC-HRMS analysis; assay type: ADME, cell-based; details: a549, 1 h; procedure, shortened: as §6
# T2 sequence (P04626 whole entry): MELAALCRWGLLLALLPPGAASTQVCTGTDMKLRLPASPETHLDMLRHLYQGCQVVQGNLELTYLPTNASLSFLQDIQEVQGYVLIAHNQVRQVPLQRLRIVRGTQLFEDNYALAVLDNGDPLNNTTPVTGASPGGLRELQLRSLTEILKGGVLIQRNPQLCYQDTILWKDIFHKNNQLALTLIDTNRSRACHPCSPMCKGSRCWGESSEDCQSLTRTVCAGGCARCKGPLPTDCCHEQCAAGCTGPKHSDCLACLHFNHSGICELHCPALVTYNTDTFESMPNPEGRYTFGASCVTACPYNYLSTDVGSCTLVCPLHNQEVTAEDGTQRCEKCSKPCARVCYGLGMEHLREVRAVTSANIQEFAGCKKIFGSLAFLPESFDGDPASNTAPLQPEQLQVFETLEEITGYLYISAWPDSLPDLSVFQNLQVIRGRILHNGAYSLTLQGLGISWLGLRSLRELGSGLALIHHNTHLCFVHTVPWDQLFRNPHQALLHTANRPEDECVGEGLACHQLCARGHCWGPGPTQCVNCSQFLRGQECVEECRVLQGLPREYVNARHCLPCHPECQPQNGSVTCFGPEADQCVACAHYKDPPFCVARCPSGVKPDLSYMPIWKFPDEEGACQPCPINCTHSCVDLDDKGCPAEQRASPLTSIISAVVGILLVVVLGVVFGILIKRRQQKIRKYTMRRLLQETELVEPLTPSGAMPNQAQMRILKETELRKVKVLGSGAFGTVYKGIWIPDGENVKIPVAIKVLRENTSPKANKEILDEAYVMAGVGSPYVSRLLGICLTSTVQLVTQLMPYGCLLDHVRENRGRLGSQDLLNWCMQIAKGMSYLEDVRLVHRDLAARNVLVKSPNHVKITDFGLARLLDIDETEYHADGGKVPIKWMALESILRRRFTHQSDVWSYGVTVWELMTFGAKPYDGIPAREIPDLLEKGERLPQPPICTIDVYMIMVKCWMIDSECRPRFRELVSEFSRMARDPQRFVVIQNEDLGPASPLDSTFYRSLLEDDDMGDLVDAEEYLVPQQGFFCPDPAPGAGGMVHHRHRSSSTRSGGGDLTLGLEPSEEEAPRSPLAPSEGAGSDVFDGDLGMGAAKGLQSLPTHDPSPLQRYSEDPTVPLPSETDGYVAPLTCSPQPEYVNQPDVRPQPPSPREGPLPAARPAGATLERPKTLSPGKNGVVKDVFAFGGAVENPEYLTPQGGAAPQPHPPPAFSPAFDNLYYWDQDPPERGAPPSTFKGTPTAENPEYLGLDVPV
# T1 sequence (P00533 whole entry): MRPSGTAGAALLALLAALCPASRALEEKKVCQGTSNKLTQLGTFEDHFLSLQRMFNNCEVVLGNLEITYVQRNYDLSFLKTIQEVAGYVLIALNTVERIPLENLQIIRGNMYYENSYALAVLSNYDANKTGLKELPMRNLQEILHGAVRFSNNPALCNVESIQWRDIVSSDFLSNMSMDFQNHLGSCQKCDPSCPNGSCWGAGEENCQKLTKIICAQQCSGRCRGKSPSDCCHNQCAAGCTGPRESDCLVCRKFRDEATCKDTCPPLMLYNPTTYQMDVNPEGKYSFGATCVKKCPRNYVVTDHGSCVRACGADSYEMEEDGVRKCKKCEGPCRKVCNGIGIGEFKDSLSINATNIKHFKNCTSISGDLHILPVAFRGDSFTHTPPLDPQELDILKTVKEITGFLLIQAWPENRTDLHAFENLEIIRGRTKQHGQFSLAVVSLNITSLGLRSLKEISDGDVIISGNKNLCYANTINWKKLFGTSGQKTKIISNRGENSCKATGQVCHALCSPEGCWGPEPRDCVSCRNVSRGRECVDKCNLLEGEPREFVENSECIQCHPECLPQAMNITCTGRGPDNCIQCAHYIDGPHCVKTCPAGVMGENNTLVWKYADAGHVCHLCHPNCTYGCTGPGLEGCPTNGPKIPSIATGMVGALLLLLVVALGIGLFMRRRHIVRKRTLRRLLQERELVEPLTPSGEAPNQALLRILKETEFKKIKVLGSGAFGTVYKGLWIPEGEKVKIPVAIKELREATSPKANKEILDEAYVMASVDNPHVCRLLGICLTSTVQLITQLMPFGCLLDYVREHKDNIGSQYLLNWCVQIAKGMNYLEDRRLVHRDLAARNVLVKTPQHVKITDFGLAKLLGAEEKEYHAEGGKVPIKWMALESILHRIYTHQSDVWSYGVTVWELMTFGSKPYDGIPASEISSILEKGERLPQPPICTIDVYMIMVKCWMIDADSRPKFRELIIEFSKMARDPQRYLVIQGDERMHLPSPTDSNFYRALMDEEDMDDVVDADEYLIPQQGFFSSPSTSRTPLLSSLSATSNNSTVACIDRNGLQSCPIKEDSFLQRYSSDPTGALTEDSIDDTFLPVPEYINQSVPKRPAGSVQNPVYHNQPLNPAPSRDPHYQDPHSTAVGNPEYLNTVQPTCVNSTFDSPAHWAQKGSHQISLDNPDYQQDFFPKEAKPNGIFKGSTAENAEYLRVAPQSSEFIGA
# Epidermal growth factor receptor (Homo sapiens, UniProt P00533, T790M), sequence (P00533 whole entry T790M): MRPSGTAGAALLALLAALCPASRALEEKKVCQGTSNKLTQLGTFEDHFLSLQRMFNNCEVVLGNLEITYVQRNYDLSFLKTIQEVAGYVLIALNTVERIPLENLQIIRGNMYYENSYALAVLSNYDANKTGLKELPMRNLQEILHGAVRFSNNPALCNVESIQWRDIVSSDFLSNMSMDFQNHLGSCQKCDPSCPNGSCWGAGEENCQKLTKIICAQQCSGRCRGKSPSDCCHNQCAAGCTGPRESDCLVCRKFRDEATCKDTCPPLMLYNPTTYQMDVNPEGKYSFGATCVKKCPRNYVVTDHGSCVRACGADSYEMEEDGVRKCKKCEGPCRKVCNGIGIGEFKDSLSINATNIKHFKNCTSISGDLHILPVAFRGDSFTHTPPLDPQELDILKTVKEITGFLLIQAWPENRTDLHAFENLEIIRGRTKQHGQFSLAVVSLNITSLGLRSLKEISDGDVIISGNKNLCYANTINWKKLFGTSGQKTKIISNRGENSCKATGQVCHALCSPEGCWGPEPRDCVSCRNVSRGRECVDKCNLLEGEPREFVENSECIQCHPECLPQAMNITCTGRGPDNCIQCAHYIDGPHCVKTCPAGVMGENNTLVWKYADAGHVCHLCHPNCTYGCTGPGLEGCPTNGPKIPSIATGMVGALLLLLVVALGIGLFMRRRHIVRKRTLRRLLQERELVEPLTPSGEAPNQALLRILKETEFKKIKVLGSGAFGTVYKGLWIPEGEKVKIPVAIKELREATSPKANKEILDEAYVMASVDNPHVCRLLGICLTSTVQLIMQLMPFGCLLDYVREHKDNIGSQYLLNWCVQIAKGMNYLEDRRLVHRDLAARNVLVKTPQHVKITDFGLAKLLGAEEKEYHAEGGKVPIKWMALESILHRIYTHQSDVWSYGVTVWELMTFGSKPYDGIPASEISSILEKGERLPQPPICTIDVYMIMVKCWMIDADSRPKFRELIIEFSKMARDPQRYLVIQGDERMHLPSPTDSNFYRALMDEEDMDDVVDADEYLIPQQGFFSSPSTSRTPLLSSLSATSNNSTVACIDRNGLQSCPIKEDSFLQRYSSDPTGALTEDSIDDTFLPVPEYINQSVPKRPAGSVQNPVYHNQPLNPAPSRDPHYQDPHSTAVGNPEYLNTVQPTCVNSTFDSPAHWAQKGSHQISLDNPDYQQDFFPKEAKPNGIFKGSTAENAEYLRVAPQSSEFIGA
# Epidermal growth factor receptor (Homo sapiens), P00533 [T790M], sequence (P00533 whole entry T790M): as above
SMILES,IC50 (NCI-H1975 [1]) [nM],IC50 [2] [nM],inhibition [4] [%],inhibition [5] [%],further results
Nc1ccc2ncnc(Nc3cccc(Br)c3)c2c1,,,,,Drug uptake (A549 [6]): 0.105 nmol/mg; Drug uptake (A549 [7]): Not Active
CCOc1cc2ncc(C#N)c(Nc3ccc(F)c(Cl)c3)c2cc1NC(=O)CCN1CCOCC1,3930,2.02,48,86,
CCOc1cc2ncc(C#N)c(Nc3ccc(F)c(Cl)c3)c2cc1NC(=O)CCN(C)C,2370,0.68,67,88,
CN(C)CCC(=O)N(C)c1ccc2ncnc(Nc3cccc(Br)c3)c2c1,13600,17.4,10,47,
CCOc1cc2ncc(C#N)c(Nc3ccc(OCc4ccccn4)c(Cl)c3)c2cc1NC(=O)CCN1CCOCC1,2760,37.5,39,48,
C=CC(=O)Nc1cc2c(Nc3ccc(F)c(Cl)c3)c(C#N)cnc2cc1OCC,3570,1.46,33,92,
O=C(CCN1CCOCC1)Nc1ccc2ncnc(Nc3cccc(Br)c3)c2c1,> 20000,0.51,91,98,
O=C(CCN1CCCCC1)Nc1ccc2ncnc(Nc3cccc(Br)c3)c2c1,6670,0.27,93,95,
CCOc1cc2ncc(C#N)c(Nc3ccc(F)c(Cl)c3)c2cc1NC(=O)CCN1CCCCC1,2730,2.21,82,92,
CN(C)CCC(=O)Nc1ccc2ncnc(Nc3cccc(Br)c3)c2c1,,,,,"remaining at 24 h, 1 µM [11]: 97.5%; remaining at 24 h, 1 µM [12]: 77%; remaining at 24 h, 1 µM [13]: 98.7%; remaining at 1 h, 1 µM [14]: 99.2%; remaining at 1 h, 1 µM [15]: 101%; remaining at 1 h, 1 µM [16]: 100%; remaining at 1 h, 1 µM [17]: 100%; inhibition [18]: inactive; Drug degradation [19]: Not Active; Drug degradation [20]: Not Active; Drug degradation [21]: Not Active; Drug degradation [22]: Not Active; Drug uptake (A549 [6]): 0.05 nmol/mg; Drug uptake (A549 [7]): Not Active; Drug metabolism (A549 [23]): Active; Drug metabolism (A549 [24]): Active"
C=CC(=O)Nc1ccc2ncnc(Nc3cccc(Br)c3)c2c1,,,,,"remaining at 24 h, 1 µM [11]: 102%; remaining at 24 h, 1 µM [12]: 105%; remaining at 24 h, 1 µM [13]: 21.8%; remaining at 1 h, 1 µM [14]: 100%; remaining at 1 h, 1 µM [15]: 63.8%; remaining at 1 h, 1 µM [16]: 85.6%; remaining at 1 h, 1 µM [17]: 20.1%; Drug degradation [20]: Active; Drug degradation [21]: Active; Drug degradation [22]: Active; Drug uptake (A549 [6]): Not Active; Drug uptake (A549 [7]): Not Active"

# Now from value to molecule, other results behind:
IC50 (NCI-H1975 [1]) [nM],IC50 [2] [nM],inhibition [4] [%],inhibition [5] [%],SMILES,further results
2110,0.29,97,97,CCOc1cc2ncnc(Nc3ccc(F)c(Cl)c3)c2cc1NC(=O)CCN1CCOCC1,Ratio IC50 (NCI-H1975 [3]): 3
1610,0.51,92,98,CCOc1cc2ncnc(Nc3ccc(F)c(Cl)c3)c2cc1NC(=O)CCN1CCCCC1,Ratio IC50 (NCI-H1975 [3]): 3
2210,0.27,100,98,CCOc1cc2ncnc(Nc3ccc(F)c(Cl)c3)c2cc1NC(=O)CCN(C)C,Ratio IC50 (NCI-H1975 [3]): 3
2030,12.5,59,61,CCOc1cc2ncc(C#N)c(Nc3ccc(OCc4ccccn4)c(Cl)c3)c2cc1NC(=O)CCN(C)C,IC50 [8]: 970 nM
1620,0.18,99,96,C=CC(=O)Nc1cc2c(Nc3ccc(F)c(Cl)c3)ncnc2cc1OCC,
710,24.8,58,71,CCOc1cc2ncc(C#N)c(Nc3ccc(OCc4ccccn4)c(Cl)c3)c2cc1NC(=O)CCN1CCCCC1,inhibition [9]: Dose-dependent effect; IC50 [10]: 150 nM; IC50 [8]: 980 nM; Ratio IC50 (NCI-H1975 [3]): 11
